From article PMC6759879 (Journal of the American Heart Association: Cardiovascular …, 2019)

Legend:
[1] = target: Cx43 CT (amino acids 255–382) (Rattus norvegicus, UniProt P08050); assay: Surface plasmon resonance, immobilized biotin-peptides, Cx43 CT analyte; format: binding
How it was run: (§1)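 Biotin-peptides are immobilized at equal RU on a streptavidin chip in HEPES/EDTA/NaCl/Tween‑20, pH 7.4. Analyte is Cx43 CT (wild type or KK/QQ) with GST removed by PreScission protease, injected at several concentrations in random order in 10 mmol/L HEPES, 100 mmol/L NaCl pH 7.4 at 30 μL/min. Regeneration: 50 mmol/L NaOH/1 mol/L NaCl. Biotin-reversed-sequence reference subtracted; mean of 3 runs.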

Cx43 CT‐KK/QQ = assay: Surface plasmon resonance, immobilized biotin-peptides, Cx43 CT‐KK/QQ analyte; format: binding; details: analyte 0.5 to 15 μmol/L, reverse control peptide subtracted, mean of 3 runs
How it was run: as §1

ZO‐1 PDZ2 = assay: Protein thermal shift assay, ZO‐1 PDZ2; format: binding; details: 500 μg/mL GST‐PDZ2, 25 to 100 μmol/L peptide, PBS pH 7.4, SYPRO Orange, N=6
How it was run: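 Recombinant GST–PDZ2 (500 μg/mL) is mixed with 25–100 μmol/L peptide in PBS pH 7.4 with SYPRO Orange at 8× final. Melt runs from 25°C to 95°C in 0.05 °C/s steps on a real-time PCR instrument, ROX channel, no quencher. Tm is compared against unliganded protein. Six independent runs.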

[2] = test system: PKCε phosphorylation of Cx43‐CT substrate at Ser368; assay: PKCε Cx43 CT S368 phosphorylation assay; format: biochemical; details: Western blot pS368/total Cx43; biotin-tagged peptides
How it was run: (§2)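 PKCε (400 ng/mL, prediluted in HEPES/CHAPS/DTT buffer) is used with wild-type or KK/QQ Cx43‑CT (aa 255–382) substrate at 14 μg/mL, plus peptide. Incubated 12 min at 37°C, quenched in LDS, blotted for pS368, stripped, reprobed for total Cx43. % phosphorylation normalized to PKC+ no-peptide control.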

[3] = test system: Cx43 CT KK/QQ mutant substrate; assay: PKCε phosphorylation assay with Cx43 CT KK/QQ mutant substrate; format: biochemical; details: biotin‐αCT1 20 μmol/L
How it was run: as §2

ZO‐1 PDZ2 domain = assay: EDC zero-length cross‐linking to GST ZO‐1 PDZ domains; format: binding; details: biotin‐tagged peptide at 5, 25 and 50 μmol/L, NeutrAvidin labeling
How it was run: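 Direct coupling uses purified GST–ZO‑1 PDZ fusion protein from IPTG-induced BL21 at 50 μg/mL with biotinylated peptide in PBS pH 7.5. They react 1 h at room temperature before EDC is added. The mixture is boiled in LDS buffer, run on 18% SDS‑PAGE and blotted for GST or with NeutrAvidin‑HRP by chemiluminescence.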

Cx43 CT = assay: EDC cross‐linking of kinase reaction mixtures, Cx43 CT; format: binding; details: peptide at 5, 10 and 25 μmol/L, streptavidin labeling
How it was run: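 Kinase mixture as in the PKCε assay, but in 20 mmol/L MOPS pH 7.2 with 30 μg/mL Cx43 CT substrate and varied peptide, 15 min at 37°C. EDC added to 20 mmol/L final and left 1 h at room temperature. Stopped with LDS buffer and boiled 5 min. Run on 18% gels, then Coomassie-stained (bands excised for MS/MS) or blotted for biotin with HRP‑NeutrAvidin.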

Sequence of Cx43 CT (amino acids 255–382) (P08050 255-382): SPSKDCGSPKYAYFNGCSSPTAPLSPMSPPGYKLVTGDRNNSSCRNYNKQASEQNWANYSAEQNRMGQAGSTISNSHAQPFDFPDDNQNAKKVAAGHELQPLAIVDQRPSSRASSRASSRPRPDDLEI

Row | Cx43 CT KK/QQ mutant binding to immobilized biotin-peptide (SPR response) (Cx43 CT‐KK/QQ) | Sequence | Cx43 S368 phosphorylation versus PKCε+plus control (in words) [2] | further results
1 | minimal interaction | RQPKIWFPNRRKPWKK RPRPDDLBI [Peptide M3] | did not increase Cx43 S368 phosphorylation | SPR binding kinetics with Cx43 CT (in words) ([1]; inspection of SPR curves): higher initial on rate; Change of ZO‐1 PDZ2 melt temperature (Tm) (ZO‐1 PDZ2): evidence of significant interaction
2 | minimal interaction | RQPKIWFPNRRKPWKK RPRPAALAI [Peptide M1] | did not increase Cx43 S368 phosphorylation | Cx43 CT binding to immobilized biotin-peptide (SPR response) ([1]; analyte 0.5 to 15 μmol/L, reverse control peptide subtracted, mean of 3 runs): loss of Cx43 CT binding competence; Phosphorylation of Cx43 CT KK/QQ mutant substrate [3]: Neither αCT1 nor M1 prompted an increase in phosphorylation
3 | – | RQPKIWFPNRRKPWKK RPRPDDLE [αCT1‐I] | significant increase in PKCε‐mediated phosphorylation of Cx43 CT | Interaction with ZO‐1 PDZ2 by EDC cross‐linking (ZO‐1 PDZ2 domain): incompetent to interact with the ZO‐1 PDZ2 domain
4 | minimal interaction | RQPKIWFPNRRKPWKK RPRPAALEI [Peptide M2] | did not increase Cx43 S368 phosphorylation | –
5 | – | RQPKIWFPNRRKPWKK LPAARIAPR [Peptide M4] | – | Cross‐linking to Cx43 CT by EDC (Cx43 CT): no evidence of cross‐linking
